# Laboratory results published in publication PMC3831721 (Indian Journal of Pharmaceutical Sciences, 2013).
# Test system: Sprague Dawley rats
# Experiment: Antiinflammatory activity, carrageenan hind paw edema method
# Format: in vivo
# Conditions: rat, oral, equivalent to 20 mg/kg
# Procedure, shortened: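 Sprague Dawley rats (100-200 g), six per group (3 male, 3 female). Test compound given orally in 1% sodium CMC suspension, equivalent to 20 mg/kg; controls received 1% CMC only. After 30 min, 0.1 ml 1% w/v carrageenan in normal saline injected into the right hind paw plantar surface. Paw volume measured by plethysmometer before dosing and at 0.5, 1, 2, 4 and 6 h. %inhibition = (1−Vt/Vc)×100, using mean relative volume change.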
structure (smiles),measurement,value
"CCc1cccc2c3c([nH]c12)C(CC)(CC(=O)O)OCC3 (racemic) [EC, (RS)-2-(1,8-Diethyl-4,9-dihydro-3H-pyrano[3,4-b]indol-1-yl) acetic acid]",Antiinflammatory activity (6 h) Inhibition of edema (%),81.9%
